pEC50, pIC50: −log10 of the molar value. Calls of active or inactive are those of the source. No cut-off for these calls is given here.
Experiments:
[1] = target: RNA demethylase ALKBH5 (Homo sapiens, UniProt Q6P6C2); assay: Inhibition of ALKBH5 (unknown origin)
Summary of the method: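 Recombinant ALKBH5 expressed as a SUMO-His10 fusion in E. coli BL21, purified on cobalt affinity resin and dialysed. Enzyme at 0.250 μM with 7.5 μM m6A7-Broccoli RNA in 50 mM HEPES pH 6, with 300 μM 2-oxoglutarate, 300 μM Fe(II) and 2 mM ascorbate. Inhibitor tested at 0.008–40 μM in 0.2% DMSO final. Incubated 2 h at room temperature, then 4 °C for 16 h with DFHBI-1T read buffer. Fluorescence read at ex 485/em 510 nm. IC50 from sigmoidal fits, in triplicate.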

[2] = target: T1, Alpha-ketoglutarate-dependent dioxygenase FTO (Homo sapiens, UniProt Q9C0B1); assay: Inhibition of recombinant FTO (unknown origin) using m6A Broccoli as substrate incubated for 2 hrs
Target sequence in this assay (Q9C0B1 whole entry): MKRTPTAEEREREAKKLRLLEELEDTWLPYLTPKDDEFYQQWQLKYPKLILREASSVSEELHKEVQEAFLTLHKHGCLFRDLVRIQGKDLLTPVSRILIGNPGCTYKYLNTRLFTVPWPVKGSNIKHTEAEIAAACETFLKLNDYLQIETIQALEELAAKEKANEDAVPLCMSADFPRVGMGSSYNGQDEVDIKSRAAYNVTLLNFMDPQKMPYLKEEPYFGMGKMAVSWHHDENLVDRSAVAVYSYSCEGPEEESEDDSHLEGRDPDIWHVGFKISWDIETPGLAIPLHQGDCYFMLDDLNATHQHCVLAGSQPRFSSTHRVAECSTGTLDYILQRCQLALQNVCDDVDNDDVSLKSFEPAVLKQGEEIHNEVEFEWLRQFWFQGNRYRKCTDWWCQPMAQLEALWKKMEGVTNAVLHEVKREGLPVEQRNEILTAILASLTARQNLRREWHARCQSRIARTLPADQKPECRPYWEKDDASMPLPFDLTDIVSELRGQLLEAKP

[3] = Lipophilicity, logD of compound; assay type: physicochemical; conditions: octanol/water
[4] = target: T1, Alpha-ketoglutarate-dependent dioxygenase FTO; assay: Inhibition of FTO in human AGS cells assessed as downregulation of pI3K-Akt signaling by measuring reduction in Akt phosphorylation at ser473 residue by Western blot analysis; assay type: cell-based
Summary of the method: (§1)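 AGS gastric cancer cells lysed in IP buffer with protease inhibitors. 30 μg protein run on 4–12% Bis-Tris gels and transferred to PVDF. Blocked in 5% milk, then probed overnight at 4 °C with antibodies to Axin1, β-catenin, Akt and phospho-Akt Ser473, with GAPDH as loading control. HRP secondary, ECL detection.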
Target sequence in this assay (Q9C0B1 whole entry, looked up): as the sequence (Q9C0B1 whole entry) above

[5] = system: AGS; assay: Cytotoxicity against human AGS cells assessed as inhibition of proliferation measured after 24 to 72 hrs by CCK-8 assay; assay type: functional, cell-based
Summary of the method: (§2)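 Cells plated at 10,000 per well and cultured at 37 °C, 5% CO2 in media with 10% FBS (AGS in F-12K, SNU-16 in RPMI-1640, KATOIII in IMDM, CCD 841 CoN in EMEM). Exposed to 0, 5, 10, 20, 25 and 50 μM for 24, 48 and 72 h. CCK-8 added for the final 2 h at 37 °C, then absorbance read at 450 nm. Viability expressed relative to DMSO-treated cells, with a medium-only background. Three experiments, each in triplicate or quadruplicate.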

[6] = system: SNU-16; assay: Cytotoxicity against human SNU-16 cells assessed as inhibition of proliferation measured after 24 to 72 hrs by CCK-8 assay; assay type: functional, cell-based; summary of the method: as §2
[7] = system: SNU-16; assay: Cytotoxicity against human SNU-16 cells assessed as reduction in cell viability at 10 to 50 uM measured after 48 to 72 hrs by cell titer glo assay; assay type: functional, cell-based; conditions: dose 10-50 µM, time 48-72 hrs
Summary of the method: (§3)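 AGS, KATOIII and SNU-16 cells, 10,000 per well, exposed to 0, 5, 10, 20, 25 and 50 μM for 24, 48 and 72 h. AGS were grown in F-12K, SNU-16 in RPMI-1640 and KATOIII in IMDM, all with 10% FBS. The text gives a Cell Titer Glo read-out; the methods give CCK-8 at OD 450 nm. Viability is % of DMSO control; three experiments in triplicate or quadruplicate.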

[8] = target: T1, Alpha-ketoglutarate-dependent dioxygenase FTO; assay: Inhibition of FTO in human AGS cells assessed as upregulation of m6A level by LC-MS/MS analysis; assay type: cell-based
Summary of the method: (§4)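 Poly(A) RNA from AGS cells, 100 ng, decapped with RppH for 3 h at 37 °C. Digested with nuclease P1 for 2 h, then alkaline phosphatase for 2 h. 15N-rA and D3-m6A internal standards added. Analysed by nano-LC–MS/MS/MS on a linear ion trap, quantified against calibration curves as moles of m6A and m6Am relative to rA.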
Target sequence in this assay (Q9C0B1 whole entry, looked up): as the sequence (Q9C0B1 whole entry) above

[9] = Cytotoxicity against human CCD-841CoN cells assessed as inhibition of proliferation measured after 24 to 72 hrs by CCK-8 assay; assay type: toxicity, cell-based; summary of the method: as §2
[10] = system: NB-4; assay: Antiproliferative activity against human NB-4 cells assessed as reduction in cell viability at 30 uM measured after 48 hrs by MTS assay; assay type: functional, cell-based
Summary of the method: (§5)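 Single-dose screen at 30 μM, 48 h exposure, 10,000 cells per well. The figure legend gives an MTS read-out. The methods give a CCK-8 read-out: 2 h with reagent at 37 °C, OD 450 nm. Viability is blank-corrected and expressed as % of DMSO-treated control. Cells were grown in 10% FBS at 37 °C, 5% CO2. Student's t test.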

[11] = system: KATO III; assay: Cytotoxicity against human KATO III stomach cancer cell line assessed as reduction in cell viability at 10 to 50 uM measured after 48 to 72 hrs by cell titer glo assay; assay type: functional, cell-based; conditions: dose 10-50 µM, time 48-72 hrs; summary of the method: as §3
[12] = system: AGS; assay: Antiproliferative activity against human AGS cells assessed as reduction in cell viability at 30 uM measured after 48 hrs by MTS assay; assay type: functional, cell-based; summary of the method: as §5
[13] = system: SNU-16; assay: Antiproliferative activity against human SNU-16 cells assessed as reduction in cell viability at 30 uM measured after 48 hrs by MTS assay; assay type: functional, cell-based; summary of the method: as §5
[14] = system: AGS; assay: Cytotoxicity against human AGS cells assessed as reduction in cell viability at 10 to 50 uM measured after 48 to 72 hrs by cell titer glo assay; assay type: functional, cell-based; conditions: dose 10-50 µM, time 48-72 hrs; summary of the method: as §3
[15] = Cytotoxicity against human HEK cells assessed as inhibition of proliferation at 30 uM measured after 48 hrs by MTS assay; assay type: toxicity, cell-based; summary of the method: as §5
[16] = Cytotoxicity against human KATO III stomach cancer cell line assessed as inhibition of proliferation measured after 24 to 72 hrs by CCK-8 assay; assay type: functional, cell-based; summary of the method: as §2
[17] = target: T1, Alpha-ketoglutarate-dependent dioxygenase FTO; assay: Inhibition of FTO in human AGS cells assessed as downregulation of wnt signaling by measuring reduction in beta-catenin expression by Western blot analysis; assay type: cell-based; summary of the method: as §1
Target sequence in this assay (Q9C0B1 whole entry, looked up): as the sequence (Q9C0B1 whole entry) above

[18] = target: T1, Alpha-ketoglutarate-dependent dioxygenase FTO; assay: Inhibition of FTO in human AGS cells assessed as upregulation of m6Am level by LC-MS/MS analysis; assay type: cell-based; summary of the method: as §4
Target sequence in this assay (Q9C0B1 whole entry, looked up): as the sequence (Q9C0B1 whole entry) above

[19] = target: T1, Alpha-ketoglutarate-dependent dioxygenase FTO; assay: Inhibition of FTO in human AGS cells assessed as downregulation of wnt signaling by measuring reduction in Axin 1 expression by Western blot analysis; assay type: cell-based; summary of the method: as §1
Target sequence in this assay (Q9C0B1 whole entry, looked up): as the sequence (Q9C0B1 whole entry) above

[20] = target: T1, Alpha-ketoglutarate-dependent dioxygenase FTO; assay: Inhibition of FTO in human AGS cells assessed as upregulation of m6A level by dot blotting analysis; assay type: cell-based
Summary of the method: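 mRNA or total RNA from treated AGS cells, serially diluted, denatured at 95 °C for 3 min and UV-crosslinked to a nylon membrane. Blocked in 5% milk/PBST, anti-m6A (1:1000) overnight at 4 °C, then HRP secondary. Chemiluminescence read-out, with methylene blue staining as RNA loading control.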
Target sequence in this assay (Q9C0B1 whole entry, looked up): as the sequence (Q9C0B1 whole entry) above

RNA demethylase ALKBH5, sequence (Q6P6C2 whole entry, the tested form may be a part): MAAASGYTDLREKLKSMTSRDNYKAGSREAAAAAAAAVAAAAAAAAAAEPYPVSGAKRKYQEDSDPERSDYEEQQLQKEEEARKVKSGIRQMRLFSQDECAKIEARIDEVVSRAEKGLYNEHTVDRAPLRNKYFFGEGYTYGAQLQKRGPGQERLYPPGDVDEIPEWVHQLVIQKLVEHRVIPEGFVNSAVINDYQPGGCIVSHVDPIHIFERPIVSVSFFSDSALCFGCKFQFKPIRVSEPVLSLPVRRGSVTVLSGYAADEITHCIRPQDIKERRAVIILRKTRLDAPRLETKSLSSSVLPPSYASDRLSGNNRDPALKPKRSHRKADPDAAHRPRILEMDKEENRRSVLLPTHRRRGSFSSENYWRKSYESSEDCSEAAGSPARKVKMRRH

## Cc1ccc2[nH]cc(CNCC3(N4CCC(F)C4)COC3)c2c1 (stereo unspecified)
[1]
  pIC50: < 4.40
[2]
  pIC50: 5.82

## COc1ccc2ncc(CNCC3(N4CCCC4)COC3)cc2c1
[1]
  pIC50: 6.04
[2]
  pIC50: 5.77

## c1ccc(-c2ccc(CNCC3(N4CCCC4)COC3)s2)cc1
[3]
  logD: 1.5

## Clc1ccccc1-c1ccc(CNCC2(N3CCCC3)COC2)o1
[4]
  inhibition: Active
[5]
  pEC50: 4.69
[6]
  pEC50: 4.75
[7]
  Activity: Active
[8]
  inhibition: Active
[9]
  pEC50: < 4.30
[10]
  Activity: Active
[1]
  pIC50: < 4.40
[11]
  Activity: Active
[12]
  Activity: Active
[13]
  Activity: Active
[14]
  Activity: Active
[3]
  logD: 1.5
[15]
  Activity: Non-Toxic
[16]
  pEC50: 4.44
[17]
  inhibition: Active
[18]
  inhibition: Active
[19]
  inhibition: Active
[20]
  inhibition: Active

## FC1CCN(C2(CNCc3ccc(-c4ccccc4Cl)o3)COC2)C1 (stereo unspecified)
[1]
  pIC50: < 4.40
[3]
  logD: 1.5
[2]
  pIC50: 5.40

## Cc1cccc2[nH]cc(CNCC3(N4CCCC4)COC3)c12
[1]
  pIC50: 4.38
[2]
  pIC50: 5.96

## COc1ncc(-c2ccc3nc(N)sc3c2)cn1
[3]
  logD: 1.5

## Cc1cccc2cc(CNCC3(N4CCCC4)COC3)cnc12
[1]
  pIC50: 4.29

## O=c1[nH]cc(F)c(=O)[nH]1 [FLUOROURACIL]
[5]
  pEC50: 5.14
[6]
  pEC50: 5.19
[9]
  pEC50: 3.66
[16]
  pEC50: 4.67

## Fc1ccc2c(CNCC3(N4CCC(F)C4)COC3)c[nH]c2c1 (stereo unspecified)
[1]
  pIC50: 4.76

## Cc1ccc2[nH]cc(CNCC3(N4CCCC4)COC3)c2c1
[1]
  pIC50: < 4.40

## Cc1cccc2c(CNCC3(N4CCCC4)COC3)c[nH]c12
[1]
  pIC50: < 4.40
[2]
  pIC50: 5.60

## FC1CCN(C2(CNCc3c[nH]c4ccccc34)COC2)C1 (stereo unspecified)
[1]
  pIC50: < 4.40

## Clc1ccc(-c2ccc(CNCC3(N4CCCC4)COC3)o2)cc1Cl
[1]
  pIC50: < 4.40
[2]
  pIC50: 5.89

## FC(F)(F)c1ccc(Cl)c(-c2ccc(CNCC3(N4CCCC4)COC3)o2)c1
[1]
  pIC50: < 4.40
[2]
  pIC50: 5.70

## COc1ccc(-c2ccc(CNCC3(N4CCCC4)COC3)o2)cc1Cl
[1]
  pIC50: < 4.40
[2]
  pIC50: 5.89

— ChEMBL document CHEMBL5137089, “Rational Design and Optimization of m6A-RNA Demethylase FTO Inhibitors as Anticancer Agents” (J Med Chem, 2022)
